High-throughput results as filed in PubChem BioAssay.
Rows were chosen to be rich in hits. Some 4.3% of all compounds tested hit in one or more screens of this group.
NF-kB neuron act: activators of NF-kB expression in neurons, primary screen, cell-based, HTS. human neuronal cells, NF-kB reporter expression; hits give high values. fold change at 12.5 µM. actives 1.6% (n = 190,000); in the data active means fold change above about 3.3
APP 5'UTR act: activators of APP 5'UTR luciferase reporter, primary screen, SH-SY5Y cells; actives 1% (n = 190,000); activation, % at 2 µM; SH-SY5Y APP 5'UTR luciferase reporter, luminescence; zero percent = DMSO vehicle wells;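 active means activation above a set limit, based on mean plus 3 SD of controls, cut at about 140% in these data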
SDO1 yeast rescue: growth rescue of sdo1-depleted yeast, primary screen, S. cerevisiae, bone marrow failure model; S. cerevisiae sdo1-depleted JHY4D growth rescue, OD600 30 h; hits give high values; pdr5 snq2 efflux-pump mutant strain; z-score at 10 µM; actives 0.21% (n = 140,000); AID 817, 2007;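 active means z-score above 3 at both the 24 hr and the 30 hr optical density reads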;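 further: z-score against mean and SD of all compound wells on the same plate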
FLuc stim CS: FLuc activators, initial screening, artefact control for FLuc-dependent activation tests, biochemical, ATPlite luminescence | ATPlite luciferase biochemical, 10 min; 0 = ATP-free wells, 1 = DMSO control | activation factor at 10 µM | 200,000 tested, under 10 active | AID 1027, 2008;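 active means luciferase activation factor, scaled between plate controls, of at least 2 with compound at 10 µM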
Target sequence (P08659 whole entry, looked up): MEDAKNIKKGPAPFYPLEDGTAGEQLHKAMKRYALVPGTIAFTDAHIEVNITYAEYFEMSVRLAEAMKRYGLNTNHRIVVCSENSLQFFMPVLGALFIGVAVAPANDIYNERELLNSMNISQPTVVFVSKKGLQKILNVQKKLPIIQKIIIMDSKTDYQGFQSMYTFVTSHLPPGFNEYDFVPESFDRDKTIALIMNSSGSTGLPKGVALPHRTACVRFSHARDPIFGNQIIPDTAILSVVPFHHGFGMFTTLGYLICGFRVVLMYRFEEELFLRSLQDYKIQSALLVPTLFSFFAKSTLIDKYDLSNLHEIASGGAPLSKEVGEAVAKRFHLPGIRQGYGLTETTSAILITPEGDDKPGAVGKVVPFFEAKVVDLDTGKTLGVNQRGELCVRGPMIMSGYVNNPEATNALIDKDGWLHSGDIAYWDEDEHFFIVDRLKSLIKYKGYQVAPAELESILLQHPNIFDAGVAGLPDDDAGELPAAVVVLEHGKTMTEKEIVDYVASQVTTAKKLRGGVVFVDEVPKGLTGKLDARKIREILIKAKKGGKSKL
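Assay system – cell-free luciferase reagent · Medium – PBS-based ATP solution · Dosing – test compounds dosed from 2 mM stocks in 100% DMSO · Timing – 10 min, room temperature · Technique – light output (luminescence) · Measure – luminescence gain marking luciferase activators · Controls – No-ATP low control, compound-free enzyme-plus-ATP high control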
STAT1 activator: STAT1 signaling activators, primary screen, cell-based, HTS, luciferase reporter; NIH 3T3 STAT1-luciferase reporter, IFN-gamma, luminescence; 100% = IFN-gamma alone, no compound; activation (% of control), % at 5.5 µM; actives 2.6% (n = 200,000);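 active means activation above the screen-wide mean activation plus 3 SD, cut at about 130% in these data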;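 further: raw ratio to IFN-gamma control signal so 100% means no change and 0% no light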
FLuc inhib CS: firefly luciferase enzyme inhibitors, primary screen, artefact control for luciferase-based inhibitor screens, biochemical, luminescence, ATPLite; 10 min; inhibition, % at 10 µM; actives 1.5% (n = 200,000);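 active means inhibition above about 50% when tested at 10 µM, limit read from the data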
The depositor's hits bear a star; . = no result shown.

SMILES	NF-kB neuron act	APP 5'UTR act	SDO1 yeast rescue	FLuc stim CS	STAT1 activator	FLuc inhib CS
O=C(NCCC1=CCCCC1)C1COc2ccccc2O1 (stereo unspecified)	1.25	12.6	-0.6	1.1	109.6	-9.1
COc1ccc(/C(N)=N/OC(=O)c2ccc3c(c2)OCO3)cc1	2.88	60.4	-2.38	0.3	112.9	69.1*
Cc1ccc(C(=O)ONc2ccc(N=NC(=O)c3ccccc3O)cc2)cc1	1.95	17.3	1.28	0.7	102.2	31.5
CCOc1cc(CNc2ccc(N(C)C)cc2)cc(Br)c1OCC(=O)NC(C)(C)C	0.44	104.8	0.17	1	144.8*	-3.6
CCOc1ccc(NC(=O)c2ccccn2)cc1	1.44	116.1	0.87	0	46.3	95.5*
Nc1ccc(Oc2ccc(Br)cc2)cc1	3.52*	-11.8	-1.9	1	100.3	-2.5
CCOc1nc(NC(=O)NS(=O)(=O)c2cccc(Cl)c2)nc(-c2ccccc2)n1	1.2	15.9	0.12	1	97.7	4.3
O=C(COc1ccccc1Cl)Nc1ccc2c(c1)OCCO2	2.78	189.5*	-0.83	0.6	115.7	38.6
C=CCNC(=O)CCc1nnc(C2(c3ccc(Cl)cc3)CCC2)o1	2.87	57.1	.	1	140.3*	-2.2
CCOC(=O)c1ccc(Nc2ncccc2[N+](=O)[O-])cc1	7.84*	151.1*	.	0.9	134.8*	13.6
Cn1ccnc1SCc1cn2ccccc2n1	1.66	241.5*	0.98	1	143.6*	2.2
Cc1cccc(-n2ncc3c(NCCCO)ncnc32)c1	3.29	135.4*	0.3	0.5	140.6*	52.7*
Oc1ccccc1/C=N/Nc1cccc2cccnc12	12.3*	88.9	-1.28	0.6	89.7	43.7
COc1ccc(N/C=C\C(=O)c2ccc3c(c2)OCO3)cc1	8.41*	74.8	0.62	0.1	111.9	88.7*
Cc1cc(C(=O)COC(=O)c2ccc[nH]c2=O)c(C)n1-c1ccccc1	0.9	130.7	1.04	0.1	67.7	91.1*
Oc1ccc(Br)cc1-c1cc(-c2ccccc2)n[nH]1	1.13	-2.7	-2.36	1	103.9	-2.1
O=C(C1=C(O)C(=O)N(CCc2ccccc2)C1c1cccs1)c1ccco1 (stereo unspecified)	0.95	3.6	.	1	103.5	-4.1
C/C(=N\Nc1cccc2cccnc12)c1ccc(C)cc1	4.24*	136.7*	.	0.4	136.8*	61.9*
COc1ccc(-n2ncc(N(C)n3cccc3)c(Cl)c2=O)cc1	3.72*	133.1	-0.47	0.5	133.6*	53.7*
O=C(CS(=O)(=O)Cc1ccccc1)Nc1ccc(S(=O)(=O)N2CCOCC2)cc1	1.02	-1.8	0.22	1.1	103.6	-5.2
O=C1N/C(=N\c2ccccn2)SC1Cc1ccc(Cl)cc1 (stereo unspecified)	1.98	-10.6	.	1.1	97.6	-10.8
NNC(=O)c1sc(-c2ccc(Cl)cc2)cc1N	1.13	6.7	.	1	134.5*	0.8
CN(C)C(/C=C/Nc1cccc([N+](=O)[O-])c1)=C(C#N)C#N	1.22	4.7	.	1	103.6	1.9
COC(=O)c1ccc(N=NN2CCCCC2)cc1	3.34*	150.6*	.	0.7	139.7*	25.5
O=C1NC(N2CCOCC2)=N/C1=C/c1ccc2c(c1)OCO2	1.5	-0.5	.	1	111.1	1.3
SMILES	NF-kB neuron act	APP 5'UTR act	SDO1 yeast rescue	FLuc stim CS	STAT1 activator	FLuc inhib CS
CCCCc1ccc(Nc2ncccc2C#N)cc1	2.42	104.8	-0.6	0.8	138.3*	24.6
O=C(/C=C\Nc1ccc2c(c1)OCO2)c1ccccn1	1.3	120.4	-1.41	0	20.6	95.2*
C/C(=N/N=C/c1ccc(N(C)C)cc1)c1ccccc1	1.71	188.7*	1.8	0.2	132.6*	76.7*
CCCCNc1ncnc2c1cnn2-c1ccccc1	5.65*	101.8	-0.05	0.7	134.2*	34.8
Cc1ccc2oc(-c3ccc(C)c(NC(=O)Cc4cccs4)c3)nc2c1	1.15	10.7	1.53	0.9	114.2	8.5
COC(=O)C1=C(COc2ccccc2)NC(=O)NC1c1ccc(Br)cc1 (stereo unspecified)	0.86	15.2	-1.97	1	100.3	0.6
CCOC(=O)c1ccc(NC(=S)Nc2ccccn2)cc1	1.7	52.2	-1.24	1	128.8*	3.1
Cc1cc(=O)oc2cc(NC(=O)c3cc4ccccc4o3)ccc12	1.19	3.6	-0.86	1	102.1	1.4
O=C(CC1(O)C(=O)N(CCc2ccccc2)c2ccccc21)c1ccccn1 (stereo unspecified)	1.24	18.7	.	1	103.8	-2.4
CCOC(=O)c1c(C)[nH]c(C(=O)Nc2ccc3c(c2)OCO3)c1C	7.76*	164.0*	-0.73	0.8	141.0*	24.7
CC(C)(C)c1ccc(CN2C(=O)CSC2=O)cc1	1.07	-2.6	.	1.1	103.2	-5.3
O=C(CCN1C(=O)c2cccc3cccc(c23)C1=O)NCc1cccnc1	1.24	-3.6	.	1	96.4	-3.9
O=C1C=C(Nc2ccc(Cl)cc2)CC(c2ccccc2)C1 (stereo unspecified)	0.96	4.8	-0.83	1.1	97.1	-5.3
O=c1ncn(-c2ccc(F)cc2)c2ncccc12	1.07	0.9	0.43	1.1	95.2	-7.9
O=C(Nc1nc2ccc(Cl)cc2s1)c1ccco1	7.35*	132.4	-0.93	0.4	116.3	62.8*
O=C(Nc1ccn(Cc2ccccc2)n1)c1ccc(F)cc1	1.09	67.7	.	0.5	138.4*	50.2*
Cc1cc2n(n1)SC(Nc1ccccc1)N2 (stereo unspecified)	1.24	6.9	-0.03	0.9	105.1	7.0
CC(C)(NC(=O)N1CCCC1)c1cccc(C(C)(C)NC(=O)N2CCCC2)c1	0.98	-9.0	0.37	1.1	91.1	-5.3
N#CC1=C2C=CC=CN2CC1=O	1.06	24.6	-0.71	1	144.5*	2.6
O=C1/C(=C\c2ccc3c(c2)OCO3)CCC/C1=C/c1ccc2c(c1)OCO2	1.24	-1.8	-1.29	1	101.8	1.5
COc1cc(/C=C(/C(=O)c2cccs2)c2nc3ccccc3[nH]2)ccc1O	4.54*	42.5	0.27	0.6	95.8	35.3
CCOC(=O)c1cc(CC)sc1/N=C/C1=C(O)CCCC1=O	1.21	22.9	-0.18	1.1	117.1	-8.4
C/C(=N\NC(N)=O)c1ccc(-n2ccnc2)cc1	1.33	-16.5	.	1.1	97.1	-6.8
O=C(C(=O)N1CCCC1CO)N1CCCC1CO (stereo unspecified)	0.9	-12.0	.	1	105.4	0.9
Cc1ccc(-n2ncc3c(NCc4ccccc4)ncnc32)cc1	1.53	53.5	0.47	1	136.5*	1.1
COCc1nnc(NC(=O)CC(C)C)s1	1.09	7.2	0.78	1.1	97.3	-5.6
